Twelve molecules from ChEMBL document CHEMBL4052817 (J Med Chem, 2017) can be followed below.

The nature of data set [1]: Drug metabolism in human hepatocytes in presence of CYP inhibitor ABT. Type of data set: ADME, cell-based, Hepatocyte. As to conditions: with ABT (CYP inhibitor), read-out: Drug metabolism.
The subject of data set [2] is Cynomolgus monkey. In words: AUC (infinity) in cynomolgus monkey assessed as (S)-3-(5-fluoro-1H-indol-3-yl)pyrrolidine-2,5-dione at 1 mg/kg, iv. Format: ADME, organism-based, Macaca fascicularis. Further details: dose 1 mg/kg, route intravenous, time infinity. As to conditions: in vivo. A digest of the protocol:
(§1)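 Pure active (R)-enantiomer given IV at 1 mg/kg to rat, dog and monkey. Exposure (AUCinf) of the (R)- and (S)-enantiomers measured; their AUC ratio reported as an index of in vivo interconversion.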

A short description of data set [3]: Drug metabolism in human hepatocytes in absence of CYP inhibitor ABT. Type of data set: ADME, cell-based, Hepatocyte. Particulars: read-out: Drug metabolism.
The nature of data set [4]: AUC (infinity) in dog at 1 mg/kg, iv. Format: ADME, organism-based, Canis lupus familiaris. Further details: dose 1 mg/kg, route intravenous, time infinity. As to conditions: in vivo.
Data set [5] is described as follows: Fraction unbound in human plasma after 48 hrs. Format: ADME, cell-free.
A short description of data set [6]: AUC (infinity) in rat at 1 mg/kg, iv. Format: ADME, organism-based. Further details: dose 1 mg/kg, time infinity, route intravenous. As to conditions: in vivo.
The target in data set [7] is Indoleamine 2,3-dioxygenase 1 (Mus musculus, UniProt P28776). In words: Inhibition of mouse IDO-1 using tryptophan as substrate after 22 mins by LC-MS/MS method.
The subject of a further data set is Canis familiaris. Nature of the data set: AUC (infinity) in dog assessed as (S)-3-(5-fluoro-1H-indol-3-yl)pyrrolidine-2,5-dione at 1 mg/kg, iv. Type of data set: ADME, organism-based, Canis lupus familiaris. Further details: dose 1 mg/kg, route intravenous, time infinity. As to conditions: in vivo. In short, it runs like this: as §1
A short description of data set [8]: Inhibition of dog IDO-1 using tryptophan as substrate after 22 mins by LC-MS/MS method.
A short description of data set [9]: Metabolic stability in dog plasma assessed as parent compound remaining after 48 hrs. Format: ADME, cell-free, Canis lupus familiaris. As to conditions: read-out: Stability. In short, it runs like this: (§2)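 Active enantiomer incubated 48 h in mouse, dog or rat plasma, or in dog plasma that had been acidified; remaining enantiomer and formed antipode measured by chiral LC/MS-MS.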

Data set [10] in a line: AUC (infinity) in cynomolgus monkey at 1 mg/kg, iv. Format: ADME, organism-based, Macaca fascicularis. Further details: dose 1 mg/kg, route intravenous, time infinity. Particulars: in vivo.
Data set [11] in a line: Metabolic stability in mouse plasma assessed as parent compound remaining after 48 hrs. Type of data set: ADME, cell-free. Particulars: read-out: Stability. A digest of the protocol: as §2
For another data set, the system named is Rattus norvegicus. Nature of the data set: AUC (infinity) in rat assessed as (S)-3-(5-fluoro-1H-indol-3-yl)pyrrolidine-2,5-dione at 1 mg/kg, iv. Format: ADME, organism-based. Also noted: dose 1 mg/kg, time infinity, route intravenous. Particulars: in vivo. In short, it runs like this: as §1
Data set [12] is described as follows: Metabolic stability in rat plasma assessed as parent compound remaining after 48 hrs. Type of data set: ADME, cell-free. As to conditions: read-out: Stability. A digest of the protocol: as §2
A short description of data set [13]: Chemical stability in phosphate buffer saline at pH 7.4 assessed as parent compound remaining after 48 hrs. Format: physicochemical. Particulars: phosphate buffered saline, read-out: Stability. In short, it runs like this: (§3)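 (R)-enantiomer incubated for 48 h in phosphate-buffered saline (pH 7.4) or in mouse, rat, dog or acidified dog plasma. The (R)-enantiomer remaining and (S)-enantiomer formed were quantified (%) by chiral LC/MS-MS.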

Data set [14] has as its system Cynomolgus monkey. Nature of the data set: Drug metabolism in cynomolgus monkey assessed as (S)-3-(5-fluoro-1H-indol-3-yl)pyrrolidine-2,5-dione formation at 10 mg/kg, po. Type of data set: ADME, organism-based, Macaca fascicularis. As to conditions: in vivo. A digest of the protocol:
(§4)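 (R)-enantiomer or racemate dosed orally at 10 mg/kg to monkeys. Total plasma concentrations of each enantiomer were followed over time.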

Data set [15] in a line: Metabolic stability in dog acidified plasma assessed as parent compound remaining after 48 hrs. Format: ADME, cell-free, Canis lupus familiaris. Particulars: read-out: Stability. In short, it runs like this: as §2
Data set [16] addresses Indoleamine 2,3-dioxygenase 1 (Homo sapiens, UniProt P14902). Nature of the data set: Inhibition of human recombinant IDO-1 using L-Trp as substrate after 15 mins by PDMAB-based assay.
Data set [17] is described as follows: Oral bioavailability in mouse at 5 mg/kg. Format: ADME, organism-based. Particulars: in vivo.
The target of the next data set is Cytochrome P450 2D6 (Homo sapiens, UniProt P10635). In words: Inhibition of CYP2D6 (unknown origin). Format: ADME.
Data set [18] can be described thus: Clearance in mouse. Type of data set: ADME, organism-based. Particulars: in vivo.
The target in the next data set is Cytochrome P450 2C9 (Homo sapiens, UniProt P11712). Nature of the data set: Inhibition of CYP2C9 (unknown origin). Type of data set: ADME.
Data set [19] is described as follows: Intrinsic clearance in human microsomes. Type of data set: ADME, Microsome.
The target of the next data set is Cytochrome P450 2C19 (Homo sapiens, UniProt P33261). Nature of the data set: Inhibition of CYP2C19 (unknown origin). Format: ADME.
Data set [20] can be described thus: Fraction unbound in human plasma. Type of data set: ADME, cell-free. In short, it runs like this:
(§5)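 Racemate incubated with plasma from preclinical species and humans. The unbound fraction of the (R)-enantiomer was determined.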

For the next data set, the target named is T1, Cytochrome P450 1A2 (Homo sapiens, UniProt P05177).
T1 sequence (P05177 whole entry): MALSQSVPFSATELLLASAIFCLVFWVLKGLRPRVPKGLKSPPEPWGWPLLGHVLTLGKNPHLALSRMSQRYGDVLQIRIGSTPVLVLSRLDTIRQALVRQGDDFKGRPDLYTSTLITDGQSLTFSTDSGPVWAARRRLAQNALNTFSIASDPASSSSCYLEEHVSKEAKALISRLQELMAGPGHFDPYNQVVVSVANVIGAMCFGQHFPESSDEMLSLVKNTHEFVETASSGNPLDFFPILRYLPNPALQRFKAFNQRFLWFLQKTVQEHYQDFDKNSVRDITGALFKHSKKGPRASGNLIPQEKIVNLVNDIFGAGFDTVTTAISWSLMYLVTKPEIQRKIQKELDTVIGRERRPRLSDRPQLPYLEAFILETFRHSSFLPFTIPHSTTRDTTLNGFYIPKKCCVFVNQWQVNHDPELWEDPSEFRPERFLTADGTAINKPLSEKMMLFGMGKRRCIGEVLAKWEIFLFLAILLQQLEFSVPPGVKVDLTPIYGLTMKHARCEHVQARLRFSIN
Nature of the data set: Inhibition of CYP1A2 (unknown origin). Type of data set: ADME.

Data set [21] is described as follows: Half life in mouse. Type of data set: ADME, organism-based. Particulars: in vivo.
Data set [22] in a line: Volume of distribution at steady state in mouse. Particulars: in vivo, read-out: Vdss. Format: ADME, organism-based. In short, it runs like this: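 Single 1 mg/kg IV dose of the racemate to male CD-1 mice (n=3). The plasma active enantiomer was quantified by chiral LC-MS/MS, and Vss was taken from the plasma concentration–time profile.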
Data set [23] is described as follows: Fraction unbound in mouse plasma. Format: ADME, cell-free. In short, it runs like this: as §5
Data set [24] can be described thus: Intrinsic clearance in mouse microsomes. Format: ADME, Microsome.
Data set [25] is described as follows: Efflux ratio of apparent permeability across human Caco2 cells. Type of data set: ADME, cell-based. Particulars: Caco-2. Background: Caco-2 cells form a polarised layer with tight junctions and transporters.
Data set [26] can be described thus: Apparent permeability across human Caco2 cells. Type of data set: ADME, cell-based. As to conditions: Caco-2.
The target in another data set is Cytochrome P450 3A4 (Homo sapiens, UniProt P08684). Nature of the data set: Inhibition of CYP3A4 (unknown origin). Format: ADME.
Data set [27] can be described thus: Oral bioavailability in mouse at 30 mg/kg. Type of data set: ADME, organism-based. Particulars: in vivo.
Data set [28] concerns Cynomolgus monkey. In words: Drug level in cynomolgus monkey treated with (R)-3-(5-fluoro-1H-indol-3-yl)pyrrolidine-2,5-dione at 10 mg/kg, po. Type of data set: ADME, organism-based, Macaca fascicularis. Particulars: in vivo. In short, it runs like this: as §4
In data set [29] the test system is Plasma. Nature of the data set: Drug level in dog acidified plasma treated with (R)-3-(5-fluoro-1H-indol-3-yl)pyrrolidine-2,5-dione after 48 hrs. Format: ADME, cell-free, Canis lupus familiaris. A digest of the protocol:
as §3

For data set [30], the system named is Plasma. Nature of the data set: Drug level in mouse plasma treated with (R)-3-(5-fluoro-1H-indol-3-yl)pyrrolidine-2,5-dione after 48 hrs. Format: ADME, cell-free. A digest of the protocol: as §3
The subject of data set [31] is Plasma. Nature of the data set: Drug level in rat plasma treated with (R)-3-(5-fluoro-1H-indol-3-yl)pyrrolidine-2,5-dione after 48 hrs. Type of data set: ADME, cell-free. A digest of the protocol:
as §3

The subject of data set [32] is Plasma. Nature of the data set: Drug level in dog plasma treated with (R)-3-(5-fluoro-1H-indol-3-yl)pyrrolidine-2,5-dione after 48 hrs. Format: ADME, cell-free, Canis lupus familiaris. In short, it runs like this:
as §3

Data set [33] can be described thus: Drug level in phosphate buffer saline at pH 7.4 treated with (R)-3-(5-fluoro-1H-indol-3-yl)pyrrolidine-2,5-dione after 48 hrs. A digest of the protocol: as §3

What is called AUC is concentration integrated over time. A word on the AUC(0-inf): it is total exposure, with the tail of the curve extrapolated. Usually fraction unbound stands for free concentration divided by total concentration. The term IC50 denotes the concentration needed to halve the response being measured. As usually defined, the bioavailability is dose-corrected exposure relative to a reference, in per cent. For orientation: half-life means how long it takes for the measured level to halve. As a reminder, the efflux ratio is the permeability from basolateral to apical divided by that in the opposite direction, in the common usage. The term Papp denotes a coefficient for how fast a substance crosses the barrier.

Molecules are shown by their SMILES.

Sequence of Indoleamine 2,3-dioxygenase 1 (Homo sapiens, UniProt P14902) (P14902 whole entry): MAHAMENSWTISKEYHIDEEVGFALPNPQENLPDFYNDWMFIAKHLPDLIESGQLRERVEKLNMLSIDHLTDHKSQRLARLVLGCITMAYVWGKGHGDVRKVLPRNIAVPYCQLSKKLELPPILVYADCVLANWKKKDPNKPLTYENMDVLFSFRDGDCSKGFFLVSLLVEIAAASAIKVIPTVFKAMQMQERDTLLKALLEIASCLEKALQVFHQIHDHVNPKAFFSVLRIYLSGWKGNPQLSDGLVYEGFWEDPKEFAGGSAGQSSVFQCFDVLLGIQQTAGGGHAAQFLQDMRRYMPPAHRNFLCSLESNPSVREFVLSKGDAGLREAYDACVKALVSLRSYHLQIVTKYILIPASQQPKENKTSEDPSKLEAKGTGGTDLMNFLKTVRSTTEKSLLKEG
Sequence of Cytochrome P450 2D6 (P10635 whole entry): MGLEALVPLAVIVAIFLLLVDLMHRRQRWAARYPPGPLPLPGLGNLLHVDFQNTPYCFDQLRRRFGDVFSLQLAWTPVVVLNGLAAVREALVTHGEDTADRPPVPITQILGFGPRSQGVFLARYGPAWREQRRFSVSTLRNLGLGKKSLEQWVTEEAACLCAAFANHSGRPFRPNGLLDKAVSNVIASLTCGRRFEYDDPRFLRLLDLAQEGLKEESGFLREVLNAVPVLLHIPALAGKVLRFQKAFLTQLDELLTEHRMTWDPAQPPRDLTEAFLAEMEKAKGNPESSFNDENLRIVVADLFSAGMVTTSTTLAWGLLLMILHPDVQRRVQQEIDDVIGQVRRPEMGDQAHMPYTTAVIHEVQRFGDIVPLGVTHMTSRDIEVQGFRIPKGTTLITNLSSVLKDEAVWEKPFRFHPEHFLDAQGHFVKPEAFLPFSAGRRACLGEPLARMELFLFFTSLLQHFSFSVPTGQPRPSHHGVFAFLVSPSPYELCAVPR
Sequence of Cytochrome P450 3A4 (P08684 whole entry): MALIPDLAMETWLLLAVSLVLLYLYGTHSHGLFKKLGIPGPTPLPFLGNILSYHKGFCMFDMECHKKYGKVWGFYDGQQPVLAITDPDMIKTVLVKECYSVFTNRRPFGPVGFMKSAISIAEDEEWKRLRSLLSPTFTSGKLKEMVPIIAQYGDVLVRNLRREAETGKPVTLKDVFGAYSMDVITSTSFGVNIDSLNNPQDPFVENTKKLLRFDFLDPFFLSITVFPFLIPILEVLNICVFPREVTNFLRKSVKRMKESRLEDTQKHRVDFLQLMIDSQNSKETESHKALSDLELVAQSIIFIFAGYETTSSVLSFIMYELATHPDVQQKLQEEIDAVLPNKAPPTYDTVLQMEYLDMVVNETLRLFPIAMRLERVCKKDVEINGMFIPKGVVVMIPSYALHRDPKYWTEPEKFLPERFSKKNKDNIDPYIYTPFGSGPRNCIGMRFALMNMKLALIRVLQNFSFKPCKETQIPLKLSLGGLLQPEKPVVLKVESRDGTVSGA
Sequence of Cytochrome P450 2C9 (P11712 whole entry): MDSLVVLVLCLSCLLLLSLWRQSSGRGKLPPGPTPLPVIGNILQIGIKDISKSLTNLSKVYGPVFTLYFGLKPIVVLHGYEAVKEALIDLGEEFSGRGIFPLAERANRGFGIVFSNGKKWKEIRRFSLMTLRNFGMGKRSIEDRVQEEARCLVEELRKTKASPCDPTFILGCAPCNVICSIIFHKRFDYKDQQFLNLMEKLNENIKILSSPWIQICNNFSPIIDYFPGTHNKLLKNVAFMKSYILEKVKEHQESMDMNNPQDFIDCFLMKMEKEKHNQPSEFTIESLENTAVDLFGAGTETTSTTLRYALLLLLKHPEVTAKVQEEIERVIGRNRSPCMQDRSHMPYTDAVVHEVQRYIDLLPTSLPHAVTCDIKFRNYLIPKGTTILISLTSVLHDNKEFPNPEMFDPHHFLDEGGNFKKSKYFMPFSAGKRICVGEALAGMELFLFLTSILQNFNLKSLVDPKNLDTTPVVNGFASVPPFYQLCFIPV
Sequence of Cytochrome P450 2C19 (P33261 whole entry): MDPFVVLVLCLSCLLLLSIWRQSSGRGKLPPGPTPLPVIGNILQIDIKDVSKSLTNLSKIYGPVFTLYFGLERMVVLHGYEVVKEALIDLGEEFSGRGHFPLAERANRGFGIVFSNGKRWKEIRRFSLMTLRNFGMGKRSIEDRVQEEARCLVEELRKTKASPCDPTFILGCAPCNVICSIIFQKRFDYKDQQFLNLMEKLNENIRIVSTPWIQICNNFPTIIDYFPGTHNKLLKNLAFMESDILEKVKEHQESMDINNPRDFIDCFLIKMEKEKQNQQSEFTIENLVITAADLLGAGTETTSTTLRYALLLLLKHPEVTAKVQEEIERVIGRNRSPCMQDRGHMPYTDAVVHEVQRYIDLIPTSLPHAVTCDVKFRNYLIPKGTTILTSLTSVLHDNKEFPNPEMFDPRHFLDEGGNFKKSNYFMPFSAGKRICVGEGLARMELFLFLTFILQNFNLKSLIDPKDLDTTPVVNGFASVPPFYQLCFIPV
Sequence of Indoleamine 2,3-dioxygenase 1 (Mus musculus, UniProt P28776) (P28776 whole entry): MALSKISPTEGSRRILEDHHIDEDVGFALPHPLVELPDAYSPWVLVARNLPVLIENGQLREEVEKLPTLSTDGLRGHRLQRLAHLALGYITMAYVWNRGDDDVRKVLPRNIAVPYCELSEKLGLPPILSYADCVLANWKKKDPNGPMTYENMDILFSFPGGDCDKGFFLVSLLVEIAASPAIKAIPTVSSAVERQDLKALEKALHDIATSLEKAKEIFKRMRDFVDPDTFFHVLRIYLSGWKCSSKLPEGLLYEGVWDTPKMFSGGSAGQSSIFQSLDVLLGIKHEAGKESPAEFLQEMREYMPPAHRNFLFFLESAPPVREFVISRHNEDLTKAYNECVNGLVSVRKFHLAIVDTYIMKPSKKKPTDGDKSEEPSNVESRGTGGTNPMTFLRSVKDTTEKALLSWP

Take `O=C1C[C@H](c2c[nH]c3ccc(F)cc23)C(=O)N1`: the metabolised in data set [1] is 39%; in data set [3] it was 61%. Further, the AUC came to 3516 ng·h/mL in the data set on Cynomolgus monkey [2], 124 ng·h/mL in the data set on Canis familiaris and 153 ng·h/mL in the data set on Rattus norvegicus. The AUC(0-inf) in data set [4] came to 696 ng·h/mL; in data set [6] it was 2270 ng·h/mL; in [10], 6810 ng·h/mL. Moreover, the fraction unbound at 48 h in data set [5] came out at 0.449. For the same molecule, the IC50 in data set [7] is 7.3 µM; in data set [8], 0.2 µM. The remaining at 48 h in data set [9] is 30%; in data set [11], 35%; in data set [12], 27%; in data set [13] it was 89%; in [15], 93.5%. The Drug metabolism result in the data set on Cynomolgus monkey [14] is “Metabolite_Detected”.

Turning to `O=C1CC(c2c[nH]c3ccc(Cl)cc23)C(=O)N1` (centres undefined), the IC50 in data set [16] was 0.83 µM.

For `O=C1CC(c2c[nH]c3ccc(C(F)(F)F)cc23)C(=O)N1` (centres undefined), the IC50 in [16] stood at 9.7 µM.

`O=C1C[C@H](c2c[nH]c3cc(Cl)c(F)cc23)C(=O)N1`: the IC50 in [16] amounted to 0.58 µM.

Turning to `O=C1C[C@@H](c2c[nH]c3cc(Cl)c(F)cc23)C(=O)N1`, in [16], the IC50 was over 50 µM.

As for `O=C1C[C@@H](c2c[nH]c3ccccc23)C(=O)N1`, the IC50 in [16] was found to be 83 µM.

On to `O=C1CC(c2cccc3cc(Cl)ccc23)C(=O)N1` (centres undefined), for which, in data set [16], the IC50 was over 50 µM.

With `N#Cc1ccc2[nH]cc(C3CC(=O)NC3=O)c2c1` (centres undefined), the IC50 in data set [16] came to 1.2 µM.

In the case of `O=C1C[C@H](c2c[nH]c3ccccc23)C(=O)N1`, the bioavailability turned out to be 63% in data set [17] and 65% in data set [27]. Besides, the IC50 against Cytochrome P450 2D6, against Cytochrome P450 2C9, against Cytochrome P450 2C19, on Cytochrome P450 1A2 and at Cytochrome P450 3A4 was over 10 µM throughout. Also, the clearance in data set [18] was 15.6 mL/min/kg; in data set [19], under 10 µL/min/mg; in data set [24], under 10 µL/min/mg. The fraction unbound in data set [20] stood at 0.43; in [23] it was 0.55. This molecule also had a half-life in data set [21] of 58.2 min. Also, the Vd in [22] turned out to be 1.2 L/kg. For the same molecule, in data set [25], the efflux ratio was determined as 0.77. Moreover, the Papp in data set [26] came out at 28 ×10⁻⁶ cm/s.

Regarding `O=C1C[C@@H](c2c[nH]c3ccc(F)cc23)C(=O)N1`, the Drug metabolism result in the data set on Cynomolgus monkey [28] is given as “Metabolite_Detected”; in the data set with Plasma [29], “Metabolite_Detected”; in the data set with Plasma [30], “Metabolite_Detected”; in the data set on Plasma [31], “Metabolite_Detected”; in the data set on Plasma [32] it was “Metabolite_Detected”; in data set [33] it was “Metabolite detected”. The fraction unbound at 48 h in [5] was found to be 0.286.

As for `O=C1CC(c2cccc3ccc(Cl)cc23)C(=O)N1` (centres undefined), the IC50 in [16] is over 50 µM.

Take `COc1ccc2c(C3CC(=O)NC3=O)c[nH]c2c1` (centres undefined): the IC50 in [16] was over 50 µM.
